Laboratory results from ChEMBL document CHEMBL1152430, “Selective inhibition of nicotinamide adenine dinucleotide kinases by dinucleoside disulfide mimics of nicotinamide adenine dinucleotide analogues” (Bioorg Med Chem, 2009).
Activity calls are given as the source filed them. No cut-off for these calls is given here.

Experiments:
[1] = Inhibition of horse liver alcohol dehydrogenase; set-up: species or system Equus caballus
[2] = (§1) Inhibition of human IMPDH
[3] = biological target: L-lactate dehydrogenase (Homo sapiens) (UniProt V9HWB9); assay: Inhibition of human LDH
[4] = biological target: T1, NAD kinase (Mycobacterium tuberculosis, UniProt P9WHV7); assay: Inhibition of Mycobacterium tuberculosis NAD kinase by modified HPLC based assay
T1 sequence (P9WHV7 whole entry): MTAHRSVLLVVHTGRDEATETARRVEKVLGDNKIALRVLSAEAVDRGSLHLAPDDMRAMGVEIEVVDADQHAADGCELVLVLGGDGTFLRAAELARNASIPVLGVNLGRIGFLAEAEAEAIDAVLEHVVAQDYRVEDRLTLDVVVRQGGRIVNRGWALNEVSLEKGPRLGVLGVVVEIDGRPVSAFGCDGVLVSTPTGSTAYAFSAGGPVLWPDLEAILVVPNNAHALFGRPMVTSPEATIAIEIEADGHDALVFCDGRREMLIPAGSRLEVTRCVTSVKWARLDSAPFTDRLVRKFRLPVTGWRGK
How it was run: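 Purified-to-homogeneity M. tuberculosis NAD kinase incubated at 37 °C in 50 mM Tris/HCl pH 8.0, 20 mM MgCl₂ with ATP and NAD substrates, without or with varying inhibitor concentrations. Reaction stopped with HClO₄, neutralized with K₂CO₃, nucleotides resolved by reversed-phase C18 HPLC with potassium phosphate pH 6.0/methanol gradient.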

[5] = biological target: L-lactate dehydrogenase (Homo sapiens) (UniProt V9HWB9); assay: Inhibition of human LDH at 100 uM
[6] = biological target: Inosine-5'-monophosphate dehydrogenase 1 (Homo sapiens) (UniProt P20839); assay: Inhibition of human IMPDH1 at 100 uM
[7] = biological target: T2, NAD kinase (Homo sapiens, UniProt O95544); assay: Inhibition of human NAD kinase by modified HPLC based assay
T2 sequence (O95544 whole entry): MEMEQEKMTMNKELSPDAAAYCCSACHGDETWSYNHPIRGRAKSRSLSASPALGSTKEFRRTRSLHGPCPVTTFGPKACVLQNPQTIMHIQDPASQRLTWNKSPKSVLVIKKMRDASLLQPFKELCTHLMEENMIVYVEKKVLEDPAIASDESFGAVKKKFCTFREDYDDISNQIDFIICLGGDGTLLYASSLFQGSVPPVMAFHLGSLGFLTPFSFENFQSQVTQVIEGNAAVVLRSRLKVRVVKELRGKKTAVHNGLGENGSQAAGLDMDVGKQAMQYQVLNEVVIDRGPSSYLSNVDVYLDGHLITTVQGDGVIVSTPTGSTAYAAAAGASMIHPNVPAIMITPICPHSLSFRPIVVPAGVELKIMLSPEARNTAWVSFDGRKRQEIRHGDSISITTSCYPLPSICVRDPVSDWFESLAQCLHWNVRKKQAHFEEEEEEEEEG

[8] = species on record: Homo sapiens; assay: as §1
[9] = biological target: Inosine-5'-monophosphate dehydrogenase 2 (Homo sapiens) (UniProt P12268); assay: Inhibition of human IMPDH2 at 100 uM
[10] = Inhibition of Listeria monocytogenes NADK1
[11] = Binding affinity to penicillopepsin

Inosine-5'-monophosphate dehydrogenase 2 (Homo sapiens), sequence (P12268 2-514 limits assumed): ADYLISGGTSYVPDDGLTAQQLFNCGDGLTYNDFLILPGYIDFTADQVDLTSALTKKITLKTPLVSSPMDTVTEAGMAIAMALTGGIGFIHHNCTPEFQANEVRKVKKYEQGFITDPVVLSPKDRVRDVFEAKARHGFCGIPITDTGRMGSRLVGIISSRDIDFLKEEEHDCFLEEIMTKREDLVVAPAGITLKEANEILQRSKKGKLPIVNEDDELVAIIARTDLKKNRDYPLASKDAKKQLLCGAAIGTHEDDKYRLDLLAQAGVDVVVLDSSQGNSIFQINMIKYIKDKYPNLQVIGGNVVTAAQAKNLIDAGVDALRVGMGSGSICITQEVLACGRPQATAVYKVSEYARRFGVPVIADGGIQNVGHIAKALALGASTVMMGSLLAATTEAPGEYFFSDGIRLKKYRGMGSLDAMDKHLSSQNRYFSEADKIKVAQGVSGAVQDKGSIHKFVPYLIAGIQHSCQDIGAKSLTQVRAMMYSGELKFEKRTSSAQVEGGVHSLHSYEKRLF
Inosine-5'-monophosphate dehydrogenase 1 (Homo sapiens), sequence (P20839 2-514 limits assumed): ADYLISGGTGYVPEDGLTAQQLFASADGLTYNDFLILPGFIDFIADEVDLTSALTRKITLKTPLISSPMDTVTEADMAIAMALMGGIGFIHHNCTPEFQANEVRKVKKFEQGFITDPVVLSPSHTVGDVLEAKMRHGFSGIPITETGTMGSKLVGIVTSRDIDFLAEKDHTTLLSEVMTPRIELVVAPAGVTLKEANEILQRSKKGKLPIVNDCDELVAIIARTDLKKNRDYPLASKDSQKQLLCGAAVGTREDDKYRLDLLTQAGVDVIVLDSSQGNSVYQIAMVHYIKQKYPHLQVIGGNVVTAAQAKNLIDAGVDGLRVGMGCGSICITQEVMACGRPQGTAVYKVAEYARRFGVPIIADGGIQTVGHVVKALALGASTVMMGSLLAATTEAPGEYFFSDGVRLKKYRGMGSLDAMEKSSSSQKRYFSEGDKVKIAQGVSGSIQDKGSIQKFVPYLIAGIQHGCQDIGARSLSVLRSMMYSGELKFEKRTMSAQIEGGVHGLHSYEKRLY

## NC(=O)c1csc([C@@H]2O[C@H](COP(=O)(O)OP(=O)(O)OC[C@H]3O[C@@H](n4cnc5c(N)ncnc54)[C@H](O)[C@@H]3O)[C@@H](O)[C@H]2O)n1 [TIAZOFURIN ADENINE DINUCLEOTIDE]
[1]
  Ki: 0.001 µM
[2]
  Ki: 0.1 µM

## NC(=O)c1csc([C@@H]2O[C@H](CSSC[C@H]3O[C@@H](n4cnc5c(N)ncnc54)[C@H](O)[C@@H]3O)[C@@H](O)[C@H]2O)n1
[3]
  inhibition: inactive
[4]; read-out: IC50
  IC50: 80 µM
[5]
  inhibition: inactive
[6]
  inhibition: inactive
[7]; read-out: IC50
  IC50: 110 µM
[8]
  inhibition: inactive
[9]
  inhibition: inactive

## C[C@@]1(O)[C@H](O)[C@@H](CSSC[C@H]2O[C@@H](n3cnc4c(N)ncnc43)[C@](C)(O)[C@@H]2O)O[C@H]1n1cnc2c(N)ncnc21
[4]; read-out: IC50
  IC50: 500 µM
[5]
  inhibition: inactive
[6]
  inhibition: inactive
[7]; read-out: IC50
  IC50: 280 µM
[9]
  inhibition: inactive

## CCc1nc(N)c2ncn([C@@H]3O[C@H](COP(=O)(O)OP(=O)(O)OC[C@H]4O[C@@H](c5nc(C(N)=O)cs5)[C@H](O)[C@@H]4O)[C@@H](O)[C@H]3O)c2n1
[2]
  Ki: 0.001 µM

## NC(=O)c1cccc([C@@H]2O[C@H](COP(=O)(O)OP(=O)(O)OC[C@H]3O[C@@H](n4cnc5c(N)ncnc54)[C@H](O)[C@@H]3O)[C@@H](O)[C@H]2O)c1 [BENZAMIDEADENINEDINUCLEOSIDE]
[4]; read-out: IC50
  IC50: 200 µM

## Nc1ncnc2c1ncn2[C@@H]1O[C@H](CSSC[C@H]2O[C@@H](n3cnc4c(N)ncnc43)[C@H](O)[C@@H]2O)[C@@H](O)[C@H]1O
[3]
  inhibition: inactive
[4]; read-out: IC50
  IC50: 45 µM
[5]
  inhibition: inactive
[6]
  inhibition: inactive
[10]
  Ki: 20 µM
[7]; read-out: IC50
  IC50: 87 µM
[8]
  inhibition: inactive
[9]
  inhibition: inactive

## C[C@@]1(O)[C@@H](CSSC[C@H]2O[C@@H](n3cnc4c(N)ncnc43)[C@H](O)[C@]2(C)O)O[C@@H](n2cnc3c(N)ncnc32)[C@@H]1O
[4]
  IC50: Not Active
[5]
  inhibition: inactive
[6]
  inhibition: inactive
[7]
  IC50: Not Active
[9]
  inhibition: inactive

## Nc1ncnc2c1nc(-c1ccccc1)n2[C@@H]1O[C@H](CSSC[C@H]2O[C@@H](n3c(-c4ccccc4)nc4c(N)ncnc43)[C@H](O)[C@@H]2O)[C@@H](O)[C@H]1O
[4]
  IC50: Not Active
[5]
  inhibition: inactive
[6]
  inhibition: inactive
[7]; read-out: IC50
  IC50: 45 µM
[9]
  inhibition: inactive

## NC(=O)c1csc([C@@H]2O[C@H](COP(=O)(O)OP(=O)(O)OC[C@H]3O[C@@H](n4cnc5c(N)nc(I)nc54)[C@H](O)[C@@H]3O)[C@@H](O)[C@H]2O)n1
[2]
  Ki: 0.02 µM

## COC(=O)[C@@H]1Cc2cccc(c2)CNC(=O)C[C@H](NC(=O)[C@@H](NC(=O)CC(C)C)C(C)C)C(=O)N[C@@H](CC(C)C)P(=O)(O)O1
[11]
  Ki: 0.0001 µM

## COC(=O)[C@H](Cc1ccccc1)OP(=O)(O)[C@H](CC(C)C)NC(=O)[C@H](CC(N)=O)NC(=O)[C@@H](NC(=O)CC(C)C)C(C)C
[11]
  Ki: 0.042 µM

## Nc1ncnc2c1nc(Br)n2[C@@H]1O[C@H](CSSC[C@H]2O[C@@H](n3c(Br)nc4c(N)ncnc43)[C@H](O)[C@@H]2O)[C@@H](O)[C@H]1O
[4]; read-out: IC50
  IC50: 19 µM
[5]
  inhibition: inactive
[6]
  inhibition: inactive
[7]; read-out: IC50
  IC50: 6 µM
[9]
  inhibition: inactive

## C#Cc1nc(N)c2ncn([C@@H]3O[C@H](COP(=O)(O)OP(=O)(O)OC[C@H]4O[C@@H](c5nc(C(N)=O)cs5)[C@H](O)[C@@H]4O)[C@@H](O)[C@H]3O)c2n1
[2]
  Ki: 0.01 µM

## Nc1ncnc2c1ncn2[C@@H]1O[C@H](CSSC[C@H]2O[C@@H](n3c(Br)nc4c(N)ncnc43)[C@H](O)[C@@H]2O)[C@@H](O)[C@H]1O
[4]; read-out: IC50
  IC50: 14 µM
[5]
  inhibition: inactive
[6]
  inhibition: inactive
[7]; read-out: IC50
  IC50: 6 µM
[9]
  inhibition: inactive

## NC(=O)c1csc([C@@H]2O[C@H](CSSC[C@H]3O[C@@H](c4nc(C(N)=O)cs4)[C@H](O)[C@@H]3O)[C@@H](O)[C@H]2O)n1
[3]
  inhibition: inactive
[4]
  IC50: Not Active
[5]
  inhibition: inactive
[6]
  inhibition: inactive
[7]
  IC50: Not Active
[8]
  inhibition: inactive
[9]
  inhibition: inactive
